The results in this text go back to ChEMBL document CHEMBL4190304, “Peroxynitrite-Scavenging Glycosides from the Stem Bark of Catalpa ovata” (J Nat Prod, 2017).

The experiment is described as follows: Peroxynitrite scavenging activity assessed as inhibition of DHR 123 oxidation after 5 mins in presence of SIN-1 by fluorescence assay. The experiment is classed as functional. The essentials:
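ONOO− generated by decomposition of SIN-1 (10 μM) in buffer of 90 mM NaCl, 50 mM Na3PO4, 5 mM KCl, 100 μM DTPA, pH 7.4 (N2-purged, on ice), with DHR 123 working solution 5 μM. Fluorescence read (ex 480/em 530 nm) 5 min after treatment with and without SIN-1. Final minus background intensity gives % inhibition of oxidation; IC50, mean ± SD, three independent experiments. DL-penicillamine positive control.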
On to `COc1cc(C(=O)O[C@H]2[C@@H]3C=CO[C@@H](O[C@@H]4O[C@H](CO)[C@@H](O)[C@H](O)[C@H]4O)[C@@H]3[C@@]3(CO)O[C@@H]23)ccc1O` [PICROSIDE II], for which the IC50 is 6 µM.
Turning to `OC[C@H]1O[C@@H](OCCc2ccc(O)cc2)[C@H](O[C@@H]2OC[C@](O)(CO)[C@H]2O)[C@@H](O)[C@@H]1O`, the IC50 is 15.7 µM.
Regarding `O=C(/C=C/c1ccc(O)cc1)O[C@H]1[C@@H]2C=CO[C@@H](O[C@@H]3O[C@H](CO)[C@@H](O)[C@H](O)[C@H]3O)[C@@H]2[C@@]2(CO)O[C@@H]12` [SPECIOSIDE], the 50% inhibitory concentration (IC50) is 13.6 µM.
With `COc1cc(/C=C/C(=O)OC[C@]23O[C@H]2[C@@H](OC(=O)/C=C/c2ccc(O)c(OC)c2)[C@@H]2C=CO[C@@H](O[C@@H]4O[C@H](CO)[C@@H](O)[C@H](O)[C@H]4O)[C@@H]23)ccc1O`, the IC50 is 0.88 µM.
In the case of `COc1ccc(/C=C/C(=O)O[C@H]2[C@@H]3C=CO[C@@H](O[C@@H]4O[C@H](CO)[C@@H](O)[C@H](O)[C@H]4O)[C@@H]3[C@@]3(CO)O[C@@H]23)cc1`, the IC50 was 78.5 µM.
For the molecule `COC/C=C/c1cc(OC)c2c(c1)[C@H](CO[C@@H]1O[C@H](COC(=O)/C=C/c3ccc(O)c(OC)c3)[C@@H](O)[C@H](O)[C@H]1O)[C@@H](c1ccc(O)c(OC)c1)O2`, the IC50 is 0.34 µM.
Regarding `COc1cc(C(=O)OC[C@@]2(O)CO[C@@H](O[C@H]3[C@H](OCCc4ccc(O)cc4)O[C@H](CO)[C@@H](O)[C@@H]3O)[C@@H]2O)ccc1O`, the IC50 is 8.6 µM.
Turning to `O=C(OC[C@@]1(O)CO[C@@H](O[C@H]2[C@H](OCCc3ccc(O)cc3)O[C@H](CO)[C@@H](O)[C@@H]2O)[C@@H]1O)c1ccc(O)cc1`, the IC50 stood at 36.2 µM.
On to `COc1cc(/C=C/C(=O)OC[C@H]2O[C@@H](Oc3ccc(CO)cc3OC)[C@H](O)[C@@H](O)[C@@H]2O)ccc1O`, for which the IC50 worked out at 0.17 µM.
Consider `COc1cc(/C=C/C(=O)O[C@@H]2C[C@@](O)(CO)[C@H]3[C@H](O[C@@H]4O[C@H](CO)[C@@H](O)[C@H](O)[C@H]4O)OC=C[C@H]32)ccc1O`, for which the IC50 worked out at 2 µM.
On to `COc1cc(CCO[C@@H]2O[C@H](CO)[C@@H](O)[C@H](O[C@@H]3O[C@H](C)[C@@H](O)[C@H](O)[C@H]3O)[C@H]2O)ccc1O`, for which the IC50 was determined as 7.7 µM.
For the molecule `COc1cc(/C=C/C(=O)O[C@H]2[C@@H]3C=CO[C@@H](O[C@@H]4O[C@H](CO)[C@@H](O)[C@H](O)[C@H]4O)[C@@H]3[C@@]3(CO)O[C@@H]23)ccc1O`, the IC50 stood at 1.6 µM.
Turning to `COc1ccc(/C=C/C(=O)O[C@@H]2C[C@@](O)(CO)[C@H]3[C@H](O[C@@H]4O[C@H](CO)[C@@H](O)[C@H](O)[C@H]4O)OC=C[C@H]32)cc1O`, the IC50 came to 3.9 µM.
For the molecule `COc1cc(/C=C/C(=O)OC[C@H]2O[C@@H](O[C@@H]3OC=C[C@H]4[C@H](OC(=O)/C=C/c5ccc(O)c(OC)c5)[C@@H]5O[C@]5(CO)[C@@H]34)[C@H](O)[C@@H](O)[C@@H]2O)ccc1O`, the IC50 came out at 1.1 µM.
`O=C(O[C@@H]1C[C@@](O)(CO)[C@H]2[C@H](O[C@@H]3O[C@H](CO)[C@@H](O)[C@H](O)[C@H]3O)OCC[C@H]21)c1ccc(O)cc1`: the IC50 was 39.5 µM.
In the case of `O=C(O[C@H]1[C@@H]2CCO[C@@H](O[C@@H]3O[C@H](CO)[C@@H](O)[C@H](O)[C@H]3O)[C@@H]2[C@@]2(CO)O[C@@H]12)c1ccc(O)cc1`, the IC50 was 58.4 µM.
Regarding `COc1cc(/C=C/C(=O)OC[C@H]2O[C@@H](OC[C@@H]3c4cc(/C=C/C=O)cc(OC)c4O[C@H]3c3ccc(O)c(OC)c3)[C@H](O)[C@@H](O)[C@@H]2O)ccc1O`, the IC50 was 0.79 µM.
Turning to `COc1ccc(C(=O)O[C@H]2[C@@H]3C=CO[C@@H](O[C@@H]4O[C@H](CO)[C@@H](O)[C@H](O)[C@H]4O)[C@@H]3[C@@]3(CO)O[C@@H]23)cc1`, the IC50 amounted to 36.4 µM.
On to `COc1cc(/C=C/C(=O)O[C@H]2[C@@H]3CCO[C@@H](O[C@@H]4O[C@H](CO)[C@@H](O)[C@H](O)[C@H]4O)[C@@H]3[C@@]3(CO)O[C@@H]23)ccc1O`, for which the 50% inhibitory concentration (IC50) stood at 2.2 µM.
As to `O=C(O[C@H]1[C@@H]2C=CO[C@@H](O[C@@H]3O[C@H](CO)[C@@H](O)[C@H](O)[C@H]3O)[C@@H]2[C@@]2(CO)O[C@@H]12)c1ccc(O)cc1` [CATALPOSIDE], the IC50 is more than 100 µM.
Regarding `COc1cc(/C=C/C(=O)OC[C@H]2OC(OC[C@H]3[C@@H](Cc4ccc(O)c(OC)c4)CO[C@@H]3c3ccc(O)c(OC)c3)[C@H](O)[C@@H](O)[C@@H]2O)ccc1O` (some centres undefined), the IC50 is 0.81 µM.
With `C[C@]1(O)C[C@@H](OC(=O)c2ccc(O)cc2)[C@@H]2CCO[C@@H](O[C@@H]3O[C@H](CO)[C@@H](O)[C@H](O)[C@H]3O)[C@@H]21` the figure was 8.3 µM; with `CC(C)(S)C(N)C(=O)O` (racemic) [DL-PENICILLAMINE], 3.4 µM; with `O=C(OC1C[C@@]2(O)COC3C[C@@H](O[C@@H]4O[C@H](CO)[C@@H](O)[C@H](O)[C@H]4O)[C@H]2[C@H]1C3)c1ccc(O)cc1` (some centres undefined), 76.7 µM.
With `O=C(/C=C/c1ccc(O)cc1)OC[C@@]1(O)CO[C@@H](O[C@H]2[C@H](OCCc3ccc(O)cc3)O[C@H](CO)[C@@H](O)[C@@H]2O)[C@@H]1O`, the IC50 came to 4.5 µM.
On to `COc1ccc(C(=O)O[C@H]2[C@@H]3C=CO[C@@H](O[C@@H]4O[C@H](CO)[C@@H](O)[C@H](O)[C@H]4O)[C@@H]3[C@@]3(CO)O[C@@H]23)cc1OC`, for which the IC50 was more than 100 µM.
`COc1cc(/C=C/C(=O)OC[C@H]2O[C@@H](OCCc3ccc(O)cc3)[C@H](O)[C@@H](O)[C@@H]2O)ccc1O`: the IC50 was determined as 0.14 µM.
As to `COc1cc(/C=C/C(=O)OC[C@H]2O[C@@H](OCCC3(O)CCC(=O)CC3)[C@H](O)[C@@H](O)[C@@H]2O)ccc1O`, the concentration for half-maximal inhibition (IC50) came out at 1.02 µM.
Turning to `COc1cc(/C=C/C(=O)OC[C@H]2O[C@@H](Oc3ccc(O)cc3OC)[C@H](O)[C@@H](O)[C@@H]2O)ccc1O`, the half-inhibitory concentration (IC50) was 0.48 µM.
